Tn7 DDE FP – inhibitors of Tn7 peptide binding to human fibrin DD(E); FP displacement of FITC-Tn7 peptide from fibrin DD(E); 0% = median of compound wells per plate; inhibition, % at 8.3 µM; 370,000 compounds, 0.13% hits; AID 720508;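 active = inhibition above the mean of compounds falling within the control limits plus 3 SD of them, cut at about 14% in these data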;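 also: 0% = plate median of compound wells and 100% = 10 µM Aha-Tn7 peptide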
Target sequence (P02675 whole entry, looked up): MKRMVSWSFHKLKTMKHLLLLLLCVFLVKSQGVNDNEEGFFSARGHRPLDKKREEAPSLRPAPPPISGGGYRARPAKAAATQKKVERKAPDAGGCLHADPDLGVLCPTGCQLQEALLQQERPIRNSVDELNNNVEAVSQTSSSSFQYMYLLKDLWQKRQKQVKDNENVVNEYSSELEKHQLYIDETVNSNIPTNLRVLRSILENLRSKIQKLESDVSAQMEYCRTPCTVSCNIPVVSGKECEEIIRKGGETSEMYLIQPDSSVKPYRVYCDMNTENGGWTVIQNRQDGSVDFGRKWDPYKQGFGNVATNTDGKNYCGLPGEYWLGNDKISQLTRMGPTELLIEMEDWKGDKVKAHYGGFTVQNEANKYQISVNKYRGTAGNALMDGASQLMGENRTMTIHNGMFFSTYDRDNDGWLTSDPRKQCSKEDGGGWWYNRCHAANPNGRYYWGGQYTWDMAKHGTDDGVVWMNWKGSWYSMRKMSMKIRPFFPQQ
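Assay system: human fibrin DD(E). Input: DD(E) 2 µM final. Medium: Tris buffer with calcium and detergent, pH 7.8. Compound dosing: single point at 8.3 µM. Timing: 10 min plus 3 h, room temperature. Technique: fluorescence polarization of the labelled Tn7 tracer. Read-out: percent inhibition. Replicates: singlicate testing.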
DDE Tn6 FP inh – DD(E)-Tn6 binding inhibition, primary FP screen; P02675; Fibrin DD(E) TRITC-Tn6 fluorescence polarization displacement; inhibition, % at 8.3 µM; 370,000 compounds, 0.21% hits; AID 720509;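 active = inhibition above a per-campaign cutoff: mean of compounds within control limits plus 3 SD, cut at about 15% in these data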;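 also: 0% = median of all compound wells on the plate and 100% = blocking peptide control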
CRFBP-R2 block – CRF-BP/CRF-R2 complex antagonism; HEK293 CRF-R2/CRF-BP, CRF-induced calcium fluorescence; inhibition, % at 11.8 µM; 350,000 compounds, 0.59% hits;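 active = inhibition of the ligand-induced calcium signal above about 50% at the single tested concentration, limit read from the data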
CRFBP-R2 agonist – CRF-BP/CRF-R2 complex agonism | HEK293 CRF-R2/CRF-BP, calcium dye fluorescence (FLIPR); percent of saturating CRF peptide response | activation, % at 13.2 µM | AID 588473 | 350,000 compounds, 0.46% hits;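 active = activation of at least 50%, plus an integration ratio under a set limit after plate pattern correction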;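 also: plate controls were neutral control wells without compound for no effect and CRF at EC100 for full effect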
The depositor's hits bear a star; i = inactive; nt = no result shown; + = active, no number. Most compounds without a hit are left out; they make up all but 1.3% or so of the library.

SMILES | Tn7 DDE FP | DDE Tn6 FP inh | CRFBP-R2 block | CRFBP-R2 agonist
Cc1oc(C)c2c(=O)ccc3c(c12)OC(N)=C(C#N)C3c1ccccc1Cl (stereo not given) | -1 | 0 | -24 | 16
C=CCOc1ccc(C=NNc2ccc(S(=O)(=O)Nc3ccccc3C(=O)O)cc2[N+](=O)[O-])cc1OC | 1 | -1 | 67* | 0
CCc1ccc(Nc2nnc(SC(C)C(=O)NC3CC3)s2)cc1 (stereo not given) | 1 | -8 | 79* | 1
CCc1c(C)nc(SCC(=O)N2CCN(c3ccccc3OC)CC2)[nH]c1=O | 0 | -5 | 58* | -5
O=C(Nc1ccccc1)N1CCN(Cc2ccc3c(c2)OCO3)CC1 | -3 | -1 | 9 | -1
CNC(=O)COC(=O)c1ccccc1C(=O)c1ccc(Cl)c([N+](=O)[O-])c1 | -8 | -7 | 44 | 1
COc1cccc(CNc2nc(-c3cccnc3)nc3ccccc23)c1 | -1 | 0 | 96* | -2
COc1ccc(C2C(C(=O)N3CCOCC3)=C(C)NC3=C2C(=O)CC(C)(C)C3)cc1O (stereo not given) | -9 | 0 | -13 | 0
COc1ccc(NS(=O)(=O)c2cc(NC(=O)c3ccccn3)ccc2OC)cc1Br | -2 | -8 | 4 | 0
Cc1ccc(S(=O)(=O)N2CCC(=O)N(C(COCc3ccc(C(F)(F)F)cc3)Cc3ccccc3)CC2)cc1 (stereo not given) | 4 | 8 | -20 | 62*
Cn1cccc1C(=O)N1CCN(S(=O)(=O)c2ccccc2F)CC1 | 1 | 1 | nt | nt
CCN(CC)c1ccc2cc(NC(=O)CCC(=O)O)c(=O)oc2c1 | 10 | 44* | -80 | 88*
O=C(NC1CCCc2c1cnn2-c1ccc(F)cc1F)c1cccs1 (stereo not given) | 3 | 1 | nt | nt
COc1ccc(C(c2nnnn2Cc2ccccc2)N2CCN(c3nc4ccccc4s3)CC2)cc1 (stereo not given) | 0 | -3 | -12 | 0
COc1cc2c(cc1NC(=O)COC(=O)CNC(=O)c1ccccc1)oc1ccccc12 | -9 | 1 | 76* | 1
CC1=NN(C(N)=S)C(=O)C1N=Nc1ccc(S(N)(=O)=O)cc1 (stereo not given) | 6 | 12 | 2 | -2
Cc1cccc(NC(=S)NNc2ncc(C(F)(F)F)cc2Cl)c1 | -1 | -27 | 13 | 12
CCOC(=O)C1(C(=O)OCC)CCN(S(=O)(=O)c2ccccc2)CC1 | -5 | 6 | 69* | -2
CC1(c2ccccc2)CC(C)(C)N2C(=O)/C(=C3\SC(=S)NC3=O)c3cccc1c32 (stereo not given) | -3 | -4 | 54* | 1
O=C(CSc1nnc(-c2ccccc2)n1-c1ccc(Cl)cc1)Nc1ccc2cn[nH]c2c1 | -3 | -4 | nt | nt
COC(=O)C1CN(Cc2cn(CCC3OCCO3)nn2)CCS(=O)(=O)N1Cc1ccc(C)cc1 (stereo not given) | -2 | 6 | nt | nt
N#C/C(=C(/O)c1cccc(F)c1)c1nc2ccccc2s1 | -3 | -2 | 43 | 51*
CCCCCCc1cc2cc(C(=O)Nc3ccc(OC)cc3)c(=O)oc2cc1O | -5 | 5 | -7 | 27
CCOc1ccc(NC(=O)CN2CCN(CC(=O)Nc3cccc(F)c3)CC2)cc1 | -2 | -3 | 4 | -1
CCN(CC)CCOC(=O)CCc1cccc2ccccc12 | 1 | 2 | -14 | 3
SMILES | Tn7 DDE FP | DDE Tn6 FP inh | CRFBP-R2 block | CRFBP-R2 agonist
O=C(Nc1ccc(Oc2ccccc2)cc1)C1CCCN(c2ncccn2)C1 (stereo not given) | -5 | -9 | -103 | 58*
Cc1ccsc1/C=C1\Oc2cc(O)ccc2C1=O | 5 | -2 | -32 | 72*
O=C(COC(=O)C1CCN(S(=O)(=O)c2ccccc2)CC1)NC(=O)c1ccc(OC(F)F)cc1 | -4 | 4 | 131* | 0
Cc1ccc(CNc2ccc3c(c2)OCO3)cc1 | nt | nt | -20 | 12
CCOC(=O)[C@@]12CCCC3=C1N(CCC3)C(=O)[C@H]2CC(=O)NCCCCc1ccccc1 | -4 | -3 | nt | nt
Cc1ccc(-n2cc(-c3ccccc3)c3c(=O)[nH]cnc32)cc1 | 1 | -1 | 5 | 2
COc1ccc2c(C)cc(SCn3nnc4ccccc4c3=O)nc2c1 | 9 | -1 | 53* | 3
COc1ccc(S[C@]2(C(=O)N3CCN(C(C)=O)CC3)CC(=O)N(C(=O)C3CC3)[C@@H]2c2ccc(OC)cc2)cc1 | 2 | -1 | nt | nt
Cc1ccc(NS(=O)(=O)c2ccccc2)c([N+](=O)[O-])c1 | -2 | -6 | 28 | -3
Cc1cc(Cl)ccc1OC(C)C(=O)Nc1ccccc1N1CCOCC1 (stereo not given) | -1 | 4 | -146 | 110*
